Screens: PubChem BioAssay, Sanford-Burnham Center for Chemical Genomics
TNAP act hi DEA = activators of human TNAP at high phosphate acceptor concentration; P05186; purified TNAP, CDP-star luminescence, 1 M DEA, 30 min; stronger effect = higher value; 0 = EDTA background, 1 = DMSO-only activity; activation factor at 20 µM; 200,000 tested, under 10 active;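 active = activation factor at least 2 at 20 µM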
Target sequence (P05186 whole entry, looked up): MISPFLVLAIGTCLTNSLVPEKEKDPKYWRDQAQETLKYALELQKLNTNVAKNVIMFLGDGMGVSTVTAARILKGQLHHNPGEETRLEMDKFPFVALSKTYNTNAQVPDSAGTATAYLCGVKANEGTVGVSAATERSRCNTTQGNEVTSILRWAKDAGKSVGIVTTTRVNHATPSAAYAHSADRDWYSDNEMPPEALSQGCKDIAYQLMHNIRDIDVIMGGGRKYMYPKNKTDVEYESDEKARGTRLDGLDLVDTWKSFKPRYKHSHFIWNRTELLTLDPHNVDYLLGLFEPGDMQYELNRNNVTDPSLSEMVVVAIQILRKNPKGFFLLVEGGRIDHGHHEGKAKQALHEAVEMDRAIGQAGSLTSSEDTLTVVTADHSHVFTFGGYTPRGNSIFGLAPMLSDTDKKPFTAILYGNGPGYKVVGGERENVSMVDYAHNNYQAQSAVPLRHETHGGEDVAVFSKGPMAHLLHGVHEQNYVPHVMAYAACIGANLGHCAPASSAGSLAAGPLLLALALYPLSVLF
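system = human TNAP | amount = enzyme diluted 1/800 final | reagent = 100 µM CDP-star substrate | signal = luminescent substrate turnover signal | dosing = one dose, 20 µM | benchmarks = EDTA negative control, DMSO positive control | measure = activation factor | timing = 30 min reaction, room temperature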
TNAP inh hi DEA = blocks human TNAP under high phosphate acceptor concentration; inhibition, % at 20 µM; 200,000 compounds, 0.03% hits; purified TNAP, CDP-star luminescence, 1 M DEA; P05186;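 active = over 50% inhibition of tissue-nonspecific alkaline phosphatase at 20 µM in the single-dose screen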
PMI act hi M6P = activators of human phosphomannose isomerase at near-saturating mannose 6-phosphate; coupled PMI enzyme assay, resazurin fluorescence, 20 min; stronger effect = higher value; 1 = untreated enzyme, 0 = substrate-free blank; activation factor at 20 µM; AID 1216; P34949; 190,000 compounds, 0.34% hits;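 active = activation factor of 2 or more at 20 µM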
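Test system: human phosphomannose isomerase with PGI, G6PDH, diaphorase coupling enzymes / Doses: 20 µM compound, 1% DMSO / Times: enzyme reaction with compound 20 min at room temperature / Measured by: Diaphorase-driven resazurin-to-resorufin fluorescence, excitation 544, emission 590 nm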
PMI activator = activators of human phosphomannose isomerase. purified human PMI, coupled resazurin fluorescence, 20 min; stronger effect = higher value; 1 = vehicle control, 0 substrate-free wells. 190,000 compounds, 0.005% hits. activation factor at 20 µM;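 active = activation factor of 2 or more at 20 µM, relative to plate controls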
TNAP inh no acc = TNAP (human) inhibition, acceptor-free conditions. 200,000 compounds, 0.26% hits. inhibition, % at 20 µM. purified TNAP, CDP-star luminescence, 30 min. P05186;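 active = tissue-nonspecific alkaline phosphatase inhibition above about 50% at 20 µM in the single-dose screen, limit read from the data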
Numbers stand for hits; - = inactive. Shown are actives, neighbours in structure and some others; about 0.6% of the full set was active somewhere.

SMILES	TNAP act hi DEA	TNAP inh hi DEA	PMI act hi M6P	PMI activator	TNAP inh no acc
CCCCOc1ccc(NC(=O)CCSc2nccn2C)cc1	-	-	-	-	-
O=C(Nc1cnc2ccccc2c1)c1cccnc1	-	-	-	-	-
Cc1ccc(S(=O)(=O)NNc2ccccc2)cc1	-	-	2.1	-	-
CC(=O)c1cc(NC(=O)c2ccccc2)c(=O)oc1C	-	-	2.1	-	-
NNc1ncnc2sc3c(c12)CCC3	-	-	-	-	88
CCCc1nn2c(N)c(/C=C3\C=Nc4ccccc43)c(=O)nc2s1	-	-	-	-	58
CN1CCN(Cc2c(O)ccc3cc(-c4ccccn4)c(=O)oc23)CC1	-	-	-	-	-
Cc1n[nH]c(C)c1S(=O)(=O)N1CCN(c2ccccn2)CC1	-	-	-	-	59
Cc1ncc([N+](=O)[O-])n1CC(=O)Nc1ccc2c(c1)OCO2	-	-	-	-	-
c1ccc(CSc2nnc(SCc3ccccn3)s2)nc1	-	-	-	-	-
COc1ccc2[nH]c3c(Cl)ncnc3c2c1	-	-	-	-	-
CN(C)c1nc(C(F)(F)F)cc(=O)[nH]1	-	-	-	-	-
O=C(CN1C(=O)C2C3C=CC(C3)C2C1=O)NCCN1CCCc2ccccc21 (configuration not stated)	-	-	2.1	-	-
CC(C)[C@H](NS(=O)(=O)c1cccc(Cl)c1)C(=O)OCC(=O)N1CCN(c2ccccc2)CC1	-	-	2	-	-
O=C(Sc1nnnn1C1CCCCC1)c1cccs1	-	-	2.2	-	-
CCOC(=O)c1c(NC(=O)C[n+]2ccc(Cc3ccccc3)cc2)sc(C)c1C	-	-	-	-	-
O=C(CCC(=O)Nc1ccc(Cl)cc1Cl)N/N=C/c1ccc([N+](=O)[O-])o1	-	-	-	-	-
CC(=O)Oc1ccc(C(=O)[C@H]2[C@H]3C(=O)N(c4cccc5ccccc45)C(=O)[C@H]3[C@@H]3C=CC=NN32)cc1	-	-	-	-	-
COc1cc(C(c2c(C)[nH][nH]c2=O)c2c(C)[nH][nH]c2=O)ccc1OC(C)C	-	87	-	-	82
COC(=O)CC1c2cc(OC)c(OC)cc2CC(=O)c2cc(OC)c(OC)cc21 (configuration not stated)	-	-	2	-	-
O=C1NN(c2ccc(Cl)cc2)C(=O)/C1=C\c1ccc(-c2cccc(C(=O)O)c2)o1	-	-	-	-	-
CCOC(=O)C/C(N)=N/NC(=O)c1ccc(Cl)cc1Cl	-	-	-	-	-
CCCCc1nn2c(N)c(/C=C3\C=Nc4ccccc43)c(=O)nc2s1	-	-	-	-	66
Cc1cc2oc(=O)cc(CN3CCCc4ccccc43)c2cc1C	-	-	2.3	-	-
CC(=O)N1CCC(=NNc2ccnc3cc(Cl)ccc23)CC1	-	-	2.3	-	-
SMILES	TNAP act hi DEA	TNAP inh hi DEA	PMI act hi M6P	PMI activator	TNAP inh no acc
Cc1ccc(-n2[nH]c(C)c(/C=N/Nc3ccc([N+](=O)[O-])cc3[N+](=O)[O-])c2=O)cc1	-	51.3	-	-	-
O=C(/C(=N/N=C/c1ccc(O)c(O)c1)c1ccccc1)c1ccccc1	-	-	-	-	51
CSCCC1Nc2ccc(S(=O)(=O)N3CCOCC3)cc2NC1=O (configuration not stated)	-	-	2.6	-	-
C#CCOCCOCCOCCNc1nc(N2CCN(C(=O)[C@H]([C@@H](C)CC)n3cc([C@@H](N)Cc4ccc(O)cc4)nn3)CC2)nc(N2CCN(C(=O)[C@H](CCCCN)n3cc([C@@H](N)CC(C)C)nn3)CC2)n1	-	-	-	-	-
O=C(O)c1cc(-c2ccc3c(c2)OCCO3)n[nH]1	-	-	-	-	58
O=C(OCC(=O)N1CCN(c2ccccc2)CC1)c1cccc(Cl)c1	-	-	-	-	-
CCOC(=O)c1cc(-c2ccc3c(c2)OCCO3)n[nH]1	-	-	-	-	84
O=C1C2C3C=CC(C3)C2C(=O)N1c1n[nH]c(-c2cccnc2)n1 (configuration not stated)	-	-	-	-	59
Cc1ccc(NC2Sc3ccccc3NC2=O)cc1 (configuration not stated)	-	-	2.1	-	-
Cc1[nH]c(=S)c(C#N)c2c1CCCC2	-	-	2	-	-
